BindingDB's records for doi:10.1021/acs.jmedchem.6b00914 (Amri, 2016)

Molecular target: T1, Sodium- and chloride-dependent glycine transporter 2 (Homo sapiens, UniProt Q9Y345)
T1 sequence (Q9Y345 whole entry): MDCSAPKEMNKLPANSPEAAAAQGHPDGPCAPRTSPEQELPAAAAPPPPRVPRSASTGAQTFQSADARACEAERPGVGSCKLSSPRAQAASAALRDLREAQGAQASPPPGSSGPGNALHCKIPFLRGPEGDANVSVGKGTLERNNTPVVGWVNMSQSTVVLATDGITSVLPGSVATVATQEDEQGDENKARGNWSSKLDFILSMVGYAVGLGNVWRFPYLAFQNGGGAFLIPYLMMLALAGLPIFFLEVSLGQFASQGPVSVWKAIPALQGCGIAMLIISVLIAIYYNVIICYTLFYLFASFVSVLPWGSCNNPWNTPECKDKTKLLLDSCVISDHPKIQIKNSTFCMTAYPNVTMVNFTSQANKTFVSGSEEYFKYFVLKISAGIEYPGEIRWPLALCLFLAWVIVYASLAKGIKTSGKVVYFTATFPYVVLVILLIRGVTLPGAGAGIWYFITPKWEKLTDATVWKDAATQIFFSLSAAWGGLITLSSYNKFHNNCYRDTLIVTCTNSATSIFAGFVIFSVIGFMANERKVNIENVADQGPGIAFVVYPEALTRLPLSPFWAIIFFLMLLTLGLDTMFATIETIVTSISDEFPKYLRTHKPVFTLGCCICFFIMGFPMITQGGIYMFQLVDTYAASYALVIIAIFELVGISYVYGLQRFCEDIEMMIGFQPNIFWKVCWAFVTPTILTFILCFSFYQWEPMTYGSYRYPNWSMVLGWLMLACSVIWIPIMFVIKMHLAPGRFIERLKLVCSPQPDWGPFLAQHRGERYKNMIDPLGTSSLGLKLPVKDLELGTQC
Assay: Inhibition of human glycine transporter-2 expressed in HEK293 cells assessed as reduction in [14C]glycine uptake preincubated for 10 mins followed by [14C]glycine addition measured after 3 hrs by scintillation proximity assay
Summary of the method: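 HEK293 cells stably transfected with GlyT-2 (Geneticin-selected polyclonal population) were plated on poly-L-lysine-coated plates in DMEM/10% FBS and incubated overnight. The [¹⁴C]glycine uptake SPA was then run as for JAR cells: uptake buffer, 10 min room-temperature preincubation, 3 h incubation at 37 °C.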

With `CC(NC(=O)c1ccc(C(F)(F)F)cc1Cl)C1(N2CCN(S(=O)(=O)c3cn(C)nn3)CC2)CCC(F)(F)CC1` (stereo unspecified) the IC50 was > 75 µM.
